Tests used:
[1] = tested on: A549; assay: Cell cycle arrest in human A549 cells assessed as accumulation at G1 phase at 1 uM after 24 hrs; assay type: functional
Method in brief: (§1)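 A549 cells grown 24 h in drug-free medium or with compound at 0.1 or 1 µM. Cells were trypsinized, washed twice in PBS, fixed in cold 70% ethanol (30 min, -20 °C), then washed in citrate phosphate buffer and PBS. RNase (100 µg/mL) for 30 min at 37 °C, then propidium iodide (100 µg/mL) for 30 min at room temperature. Flow cytometry at 488/525 nm, ≥15 000 events, 3-4 repeats.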

[2] = tested on: A549; assay: Cell cycle arrest in human A549 cells assessed as accumulation at S phase at 0.1 uM after 24 hrs; assay type: functional; method in brief: as §1
[3] = Cytotoxicity againat taxol-resistant human A549T24 cells after 72 hrs by MTT assay; assay type: functional, cell-based; details: A549, 72 h
[4] = tested on: HeLa; assay: Cytotoxicity against human HeLa cells after 72 hrs by MTT assay; assay type: functional, cell-based
Method in brief: (§2)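 MTT assay. Cells seeded at 7 × 10³ per well; after 24 h, exponentially growing cells were exposed to compound (final 0.005–100 µM) for 72 h. MTT was added for 4 h, then 10% SDS in 0.01 N HCl for 18 h at 37 °C. Absorbance read at 550 nm; survival given as % of untreated cells. IC50 from 6-8 replicate wells, ≥2 independent experiments.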

[5] = tested on: OE19; assay: Cytotoxicity against human OE19 cells after 72 hrs by MTT assay; assay type: functional, cell-based; details: OE19, 72 h; method in brief: as §2
[6] = tested on: PT-45; assay: Cytotoxicity against human PT45 cells after 72 hrs by MTT assay; assay type: functional, cell-based; details: PT-45, 72 h; method in brief: as §2
[7] = tested on: MCF7; assay: Cytotoxicity against human MCF7 cells after 72 hrs by MTT assay; assay type: functional, cell-based; details: MCF7, 72 h; method in brief: as §2
[8] = tested on: HepG2; assay: Cytotoxicity against human HepG2 cells after 72 hrs by MTT assay; assay type: functional, cell-based; details: HepG2, 72 h; method in brief: as §2
[9] = tested on: A549; assay: Cell cycle arrest in human A549 cells assessed as accumulation at G2/M phase at 1 uM after 24 hrs; assay type: functional; method in brief: as §1
[10] = Cytotoxicity againat taxol-resistant human A549T12 cells after 72 hrs by MTT assay; assay type: functional, cell-based; details: A549, 72 h
[11] = tested on: A549; assay: Cell cycle arrest in human A549 cells assessed as accumulation at S phase at 1 uM after 24 hrs; assay type: functional; method in brief: as §1
[12] = Cytotoxicity against human H295R cells after 72 hrs by MTT assay; assay type: functional, cell-based; details: NCI-H295R; method in brief: as §2
[13] = tested on: A549; assay: Resistance index, ratio of IC50 for A549 cells to IC50 for A549T12 cells; assay type: functional, Homo sapiens
[14] = tested on: HT-29; assay: Cytotoxicity against human HT29 cells after 72 hrs by MTT assay; assay type: functional, cell-based; details: HT-29, 72 h; method in brief: as §2
[15] = tested on: OVCAR-3; assay: Cytotoxicity against human Ovcar3 cells after 72 hrs by MTT assay; assay type: functional, cell-based; details: OVCAR-3, 72 h; method in brief: as §2
[16] = tested on: OE33; assay: Cytotoxicity against human OE33 cells after 72 hrs by MTT assay; assay type: functional, cell-based; details: OE33, 72 h; method in brief: as §2
[17] = tested on: A549; assay: Cell cycle arrest in human A549 cells assessed as accumulation at G1 phase at 0.1 uM after 24 hrs; assay type: functional; method in brief: as §1
[18] = tested on: ARO; assay: Cytotoxicity against human Aro cells after 72 hrs by MTT assay; assay type: functional, cell-based; method in brief: as §2
[19] = tested on: A549; assay: Cytotoxicity against human A549 cells after 72 hrs by MTT assay; assay type: functional, cell-based; details: A549, 72 h
Method in brief: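 MTT assay. Cells seeded at 7 × 10³ per well; after 24 h, exponentially growing cells were exposed to compound (final 0.005–100 µM) for 72 h. MTT was added for 4 h, then 10% SDS in 0.01 N HCl for 18 h at 37 °C. Absorbance read at 550 nm; survival given as % of untreated cells.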

[20] = tested on: A549; assay: Cell cycle arrest in human A549 cells assessed as accumulation at sub Go phase at 0.1 uM after 24 hrs; assay type: functional
[21] = tested on: A549; assay: Cell cycle arrest in human A549 cells assessed as accumulation at G2/M phase at 0.1 uM after 24 hrs; assay type: functional; method in brief: as §1
[22] = tested on: A549; assay: Cell cycle arrest in human A549 cells assessed as accumulation at sub Go phase at 1 uM after 24 hrs; assay type: functional

SMILES | Activity [1] [%] | Activity [2] [%] | IC50 [3] [nM] | IC50 [4] [nM] | IC50 [5] [nM] | IC50 [6] [nM] | IC50 [7] [nM] | IC50 [8] [nM] | Activity [9] [%] | IC50 [10] [nM] | Activity [11] [%] | IC50 [12] [nM] | Ratio IC50 [13] | IC50 [14] [nM] | IC50 [15] [nM] | IC50 [16] [nM] | Activity [17] [%] | IC50 [18] [nM] | IC50 [19] [nM] | Activity [22] [%] | also measured
CCCn1ccc2c3c(=O)cc(-c4ccccc4)[nH]c3ccc21 | 13.5 | 8.7 | 40 | 30 | 50 | 50 | 70 | 40 | 76.9 | 40 | 9.6 | 20 | 1.2 | 200 | 20 | 100 | 13.6 | 50 | 50 | 0.3 | Activity [20]: 1.3%; Activity [21]: 76.2%
CC(=O)O[C@H]1C(=O)[C@@]2(C)[C@H]([C@H](OC(=O)c3ccccc3)[C@]3(O)C[C@H](OC(=O)[C@H](O)[C@@H](NC(=O)c4ccccc4)c4ccccc4)C(C)=C1C3(C)C)[C@]1(OC(C)=O)CO[C@@H]1C[C@@H]2O [PACLITAXEL] |  |  | 102 | 8 | 400 | 5 | 7 | 300 |  | 60 |  | 80 |  | 50 | 10 | 200 |  | 0.2 |  |  | 
CC[C@]1(O)C[C@H]2CN(CCc3c([nH]c4ccccc34)[C@@](C(=O)OC)(c3cc4c(cc3OC)N(C=O)[C@H]3[C@@](O)(C(=O)OC)[C@H](OC(C)=O)[C@]5(CC)C=CCN6CC[C@]43[C@@H]65)C2)C1 [VINCRISTINE] | 46.8 |  |  | 5 | 50 | 4 | 20 | 200 | 45.2 |  | 7.9 | 90 |  | 10 | 20 | 30 |  | 0.3 | 30 | 0.5 | 
CCn1ccc2c3c(=O)cc(-c4ccccc4)[nH]c3ccc21 | 14.1 | 8.1 | 30 | 10 | 80 | 30 | 40 | 50 | 77.3 | 30 | 8.1 | 30 | 1 | 30 | 40 | 200 | 11.7 | 30 | 30 | 0.4 | Activity [20]: 0.6%; Activity [21]: 79.8%
O=c1cc(-c2ccccc2)[nH]c2ccc3[nH]ccc3c12 |  |  |  |  | 1000 |  |  |  |  |  |  |  |  |  |  | 2000 |  |  |  |  | 

Reference: ChEMBL document CHEMBL1137570, “3-substituted 7-phenyl-pyrroloquinolinones show potent cytotoxic activity in human cancer cell lines” (J Med Chem, 2007)
